In ChEMBL document CHEMBL3272198, “Preparation and in vitro antifungal activities of some quinolizidine derived hemiaminals and beta-tert-amino sulfides” (1976):

Key:
Type in all cases: functional
Blastomyces dermatitidis [1] = assay: Antifungal activity against Blastomyces dermatitidis Gilchrist & Stokes isolate 1099 at 100 ug/ml after 1 week (reference value: 14 mm); conditions: Gilchrist & Stokes isolate 1099, 168 h, read-out: DIZ
Histoplasma capsulatum [2] = assay: Antifungal activity against Histoplasma capsulatum Darling isolate 1098 at 80 ug/ml after 1 week (reference value: 12 mm); conditions: Darling isolate 1098, 168 h, read-out: DIZ
Blastomyces dermatitidis [3] = assay: Antifungal activity against Blastomyces dermatitidis Gilchrist & Stokes isolate 1107 at 20 ug/ml after 2 weeks (reference value: 35 mm); conditions: Gilchrist & Stokes isolate 1107, 336 h, read-out: DIZ
Blastomyces dermatitidis [4] = assay: Antifungal activity against Blastomyces dermatitidis Gilchrist & Stokes isolate 1099 at 20 ug/ml after 3 weeks (reference value: 34 mm); conditions: Gilchrist & Stokes isolate 1099, 504 h, read-out: DIZ
Blastomyces dermatitidis [5] = assay: Antifungal activity against Blastomyces dermatitidis Gilchrist & Stokes isolate 1099 at 40 ug/ml after 1 week (reference value: 14 mm); conditions: Gilchrist & Stokes isolate 1099, 168 h, read-out: DIZ
Histoplasma capsulatum [6] = assay: Antifungal activity against Histoplasma capsulatum Darling isolate 1106 at 10 ug/ml after 3 weeks (reference value: 31 mm); conditions: Darling isolate 1106, 504 h, read-out: DIZ
Blastomyces dermatitidis [7] = assay: Antifungal activity against Blastomyces dermatitidis Gilchrist & Stokes isolate 1107 at 20 ug/ml after 3 weeks (reference value: 40 mm); conditions: Gilchrist & Stokes isolate 1107, 504 h, read-out: DIZ
Blastomyces dermatitidis [8] = assay: Antifungal activity against Blastomyces dermatitidis Gilchrist & Stokes isolate 1107 at 60 ug/ml after 1 week (reference value: 20 mm); conditions: Gilchrist & Stokes isolate 1107, 168 h, read-out: DIZ
Histoplasma capsulatum [9] = assay: Antifungal activity against Histoplasma capsulatum Darling isolate 1106 at 20 ug/ml after 3 weeks (reference value: 31 mm); conditions: Darling isolate 1106, 504 h, read-out: DIZ
Histoplasma capsulatum [10] = assay: Antifungal activity against Histoplasma capsulatum Darling isolate 1106 at 60 ug/ml after 3 weeks (reference value: 31 mm); conditions: Darling isolate 1106, 504 h, read-out: DIZ
Blastomyces dermatitidis [11] = assay: Antifungal activity against Blastomyces dermatitidis Gilchrist & Stokes isolate 1099 at 40 ug/ml after 2 weeks (reference value: 27 mm); conditions: Gilchrist & Stokes isolate 1099, 336 h, read-out: DIZ
In short: (§1)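 Mycelial phase grown on Sabouraud dextrose agar at 25°C. Agar pH was set to 6 before the test solution was added and was 5.0-5.5 after. Test solutions contained HOAc and Me2SO, and solvent and blank controls were included. Each quadrant was center-inoculated with a 2 × 2 mm piece of a 2-week-old mycelial culture. Colony diameter was measured weekly for 3 weeks and reported as total increments (mm). Duplicates were run.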

Histoplasma capsulatum [12] = assay: Antifungal activity against Histoplasma capsulatum Darling isolate 1106 at 80 ug/ml after 2 weeks (reference value: 25 mm); conditions: Darling isolate 1106, 336 h, read-out: DIZ
Histoplasma capsulatum [13] = assay: Antifungal activity against Histoplasma capsulatum Darling isolate 1106 at 80 ug/ml after 3 weeks (reference value: 31 mm); conditions: Darling isolate 1106, 504 h, read-out: DIZ
Histoplasma capsulatum [14] = assay: Antifungal activity against Histoplasma capsulatum Darling isolate 1098 at 40 ug/ml after 2 weeks (reference value: 21 mm); conditions: Darling isolate 1098, 336 h, read-out: DIZ
Histoplasma capsulatum [15] = assay: Antifungal activity against Histoplasma capsulatum Darling isolate 1106 at 60 ug/ml after 1 week (reference value: 14 mm); conditions: Darling isolate 1106, 168 h, read-out: DIZ
Histoplasma capsulatum [16] = assay: Antifungal activity against Histoplasma capsulatum Darling isolate 1106 at 40 ug/ml after 1 week (reference value: 14 mm); conditions: Darling isolate 1106, 168 h, read-out: DIZ
Histoplasma capsulatum [17] = assay: Antifungal activity against Histoplasma capsulatum Darling isolate 1098 at 60 ug/ml after 3 weeks (reference value: 28 mm); conditions: Darling isolate 1098, 504 h, read-out: DIZ
Histoplasma capsulatum [18] = assay: Antifungal activity against Histoplasma capsulatum Darling isolate 1098 at 10 ug/ml after 3 weeks (reference value: 28 mm); conditions: Darling isolate 1098, 504 h, read-out: DIZ
Blastomyces dermatitidis [19] = assay: Antifungal activity against Blastomyces dermatitidis Gilchrist & Stokes isolate 1107 at 80 ug/ml after 3 weeks (reference value: 40 mm); conditions: Gilchrist & Stokes isolate 1107, 504 h, read-out: DIZ; in short: as §1
Histoplasma capsulatum [20] = assay: Antifungal activity against Histoplasma capsulatum Darling isolate 1098 at 80 ug/ml after 2 weeks (reference value: 21 mm); conditions: Darling isolate 1098, 336 h, read-out: DIZ
Histoplasma capsulatum [21] = assay: Antifungal activity against Histoplasma capsulatum Darling isolate 1098 at 10 ug/ml after 2 weeks (reference value: 21 mm); conditions: Darling isolate 1098, 336 h, read-out: DIZ
Blastomyces dermatitidis [22] = assay: Antifungal activity against Blastomyces dermatitidis Gilchrist & Stokes isolate 1099 at 80 ug/ml after 2 weeks (reference value: 27 mm); conditions: Gilchrist & Stokes isolate 1099, 336 h, read-out: DIZ
Histoplasma capsulatum [23] = assay: Antifungal activity against Histoplasma capsulatum Darling isolate 1098 at 60 ug/ml after 1 week (reference value: 12 mm); conditions: Darling isolate 1098, 168 h, read-out: DIZ
Blastomyces dermatitidis [24] = assay: Antifungal activity against Blastomyces dermatitidis Gilchrist & Stokes isolate 1099 at 10 ug/ml after 2 weeks (reference value: 27 mm); conditions: Gilchrist & Stokes isolate 1099, 336 h, read-out: DIZ; in short: as §1
Histoplasma capsulatum [25] = assay: Antifungal activity against Histoplasma capsulatum Darling isolate 1098 at 40 ug/ml after 3 weeks (reference value: 28 mm); conditions: Darling isolate 1098, 504 h, read-out: DIZ
Histoplasma capsulatum [26] = assay: Antifungal activity against Histoplasma capsulatum Darling isolate 1098 at 20 ug/ml after 3 weeks (reference value: 28 mm); conditions: Darling isolate 1098, 504 h, read-out: DIZ
Blastomyces dermatitidis [27] = assay: Antifungal activity against Blastomyces dermatitidis Gilchrist & Stokes isolate 1099 at 20 ug/ml after 1 week (reference value: 14 mm); conditions: Gilchrist & Stokes isolate 1099, 168 h, read-out: DIZ; in short: as §1
Blastomyces dermatitidis [28] = assay: Antifungal activity against Blastomyces dermatitidis Gilchrist & Stokes isolate 1099 at 20 ug/ml after 2 weeks (reference value: 27 mm); conditions: Gilchrist & Stokes isolate 1099, 336 h, read-out: DIZ
Histoplasma capsulatum [29] = assay: Antifungal activity against Histoplasma capsulatum Darling isolate 1098 at 40 ug/ml after 1 week (reference value: 12 mm); conditions: Darling isolate 1098, 168 h, read-out: DIZ
Histoplasma capsulatum [30] = assay: Antifungal activity against Histoplasma capsulatum Darling isolate 1098 at 60 ug/ml after 2 weeks (reference value: 21 mm); conditions: Darling isolate 1098, 336 h, read-out: DIZ
Histoplasma capsulatum [31] = assay: Antifungal activity against Histoplasma capsulatum Darling isolate 1098 at 20 ug/ml after 2 weeks (reference value: 21 mm); conditions: Darling isolate 1098, 336 h, read-out: DIZ
Histoplasma capsulatum [32] = assay: Antifungal activity against Histoplasma capsulatum Darling isolate 1106 at 80 ug/ml after 1 week (reference value: 14 mm); conditions: Darling isolate 1106, 168 h, read-out: DIZ
Blastomyces dermatitidis [33] = assay: Antifungal activity against Blastomyces dermatitidis Gilchrist & Stokes isolate 1107 at 10 ug/ml after 1 week (reference value: 20 mm); conditions: Gilchrist & Stokes isolate 1107, 168 h, read-out: DIZ; in short: as §1

CS[C@@]1(C)CC[C@@H]2CCCCN2C1O (stereo partly drawn)
zone of inhibition at 100 µg/mL (Blastomyces dermatitidis [1]): 13 mm
zone of inhibition at 80 µg/mL (Histoplasma capsulatum [2]): 9 mm
zone of inhibition at 20 µg/mL (Blastomyces dermatitidis [3]): 34 mm
zone of inhibition at 20 µg/mL (Blastomyces dermatitidis [4]): 35 mm
zone of inhibition at 40 µg/mL (Blastomyces dermatitidis [5]): 13 mm
zone of inhibition at 10 µg/mL (Histoplasma capsulatum [6]): 26 mm
zone of inhibition at 20 µg/mL (Blastomyces dermatitidis [7]): 40 mm
zone of inhibition at 60 µg/mL (Blastomyces dermatitidis [8]): 20 mm
zone of inhibition at 20 µg/mL (Histoplasma capsulatum [9]): 26 mm
zone of inhibition at 60 µg/mL (Histoplasma capsulatum [10]): 27 mm
zone of inhibition at 40 µg/mL (Blastomyces dermatitidis [11]): 26 mm
zone of inhibition at 80 µg/mL (Histoplasma capsulatum [12]): 19 mm
zone of inhibition at 80 µg/mL (Histoplasma capsulatum [13]): 26 mm
zone of inhibition at 40 µg/mL (Histoplasma capsulatum [14]): 19 mm
zone of inhibition at 60 µg/mL (Histoplasma capsulatum [15]): 10 mm
zone of inhibition at 40 µg/mL (Histoplasma capsulatum [16]): 10 mm
zone of inhibition at 60 µg/mL (Histoplasma capsulatum [17]): 30 mm
zone of inhibition at 10 µg/mL (Histoplasma capsulatum [18]): 31 mm
zone of inhibition at 80 µg/mL (Blastomyces dermatitidis [19]): 40 mm
zone of inhibition at 80 µg/mL (Histoplasma capsulatum [20]): 18 mm
zone of inhibition at 10 µg/mL (Histoplasma capsulatum [21]): 20 mm
zone of inhibition at 80 µg/mL (Blastomyces dermatitidis [22]): 25 mm
zone of inhibition at 60 µg/mL (Histoplasma capsulatum [23]): 9 mm
zone of inhibition at 10 µg/mL (Blastomyces dermatitidis [24]): 28 mm
zone of inhibition at 40 µg/mL (Histoplasma capsulatum [25]): 30 mm
zone of inhibition at 20 µg/mL (Histoplasma capsulatum [26]): 31 mm
zone of inhibition at 20 µg/mL (Blastomyces dermatitidis [27]): 15 mm
zone of inhibition at 20 µg/mL (Blastomyces dermatitidis [28]): 26 mm
zone of inhibition at 40 µg/mL (Histoplasma capsulatum [29]): 9 mm
zone of inhibition at 60 µg/mL (Histoplasma capsulatum [30]): 18 mm
zone of inhibition at 20 µg/mL (Histoplasma capsulatum [31]): 18 mm
zone of inhibition at 80 µg/mL (Histoplasma capsulatum [32]): 10 mm
zone of inhibition at 10 µg/mL (Blastomyces dermatitidis [33]): 20 mm
